pEC50, pKi: −log10 of the molar value. The source made the active and inactive calls.
Experiments:
Cannabinoid receptor 2 [1] = molecular target: T1, Cannabinoid receptor 2 (Homo sapiens, UniProt P34972); assay: Binding affinity to CB2 receptor by competition binding assay
In short: (§1)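 Competition binding on membranes of CHO-K1 cells expressing hCB2 (0.25 μg protein/well). Buffer was 50 mM Tris pH 7.4, 2.5 mM EDTA, 0.5% BSA, with 1 nM [3H]-labelled reference ligand. Nonspecific binding defined with 10 μM unlabelled ligand. Incubated 60 min at 30 °C, then filtered and counted by liquid scintillation. Duplicates at several concentrations. IC50 from a one-site fit, converted to Ki by Cheng–Prusoff.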

Cannabinoid receptor 2 [2] = molecular target: T1, Cannabinoid receptor 2; assay: Binding affinity to CB2 receptor; in short: as §1
Cannabinoid receptor 2 [3] = molecular target: T1, Cannabinoid receptor 2; assay: Inverse agonist activity at CB2 receptor; type: functional
In short: (§2)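 GTPγ[35S] binding in CHO membranes expressing recombinant hCB1 or hCB2. Membranes preincubated with GDP (30 μM solution) on ice for at least 15 min, then mixed with GTPγ[35S] and WGA SPA beads. Incubated 1 h at room temperature, centrifuged, held 1 h more, then counted. Eight concentrations (0.001–10 μM) in duplicate, reported as the mean of two. Emax expressed as % of the reference agonist.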

Cannabinoid receptor 2 [4] = molecular target: T1, Cannabinoid receptor 2; assay: Inverse agonist activity at human recombinant CB2 receptor expressed CHO cells membrane by [35S]GTPgamma binding assay relative to 2-((1R,2R,5R)-5-hydroxy-2-(3-hydroxypropyl)cyclohexyl)-5-(2-methyloctan-2-yl)phenol; type: functional, cell membranes; in short: as §2
Cannabinoid receptor 1 [5] = molecular target: T2, Cannabinoid receptor 1 (Homo sapiens, UniProt P21554); assay: Inverse agonist activity at human recombinant CB1 receptor expressed CHO cells membrane by [35S]GTPgamma binding assay; type: functional, cell membranes; in short: as §2
Cannabinoid receptor 2 [6] = molecular target: T1, Cannabinoid receptor 2; assay: Inverse agonist activity at human recombinant CB2 receptor expressed CHO cells membrane by [35S]GTPgamma binding assay; type: functional, cell membranes; in short: as §2
Rattus norvegicus [7] = assay: Inhibition of (3-benzyl-3-methyl-2,3-dihydrobenzofuran-6-yl)(piperidin-1-yl)methanone-induced antiallodynic activity in L5/L6 spinal nerve tight ligated neuropathic pain Sprague-Dawley rat model assessed as paw withdrawal threshold at 10 mg/kg, ip administered 15 mins before 3-benzyl-3-methyl-2,3-dihydrobenzofuran-6-yl)(piperidin-1-yl)methanone challenge; type: functional, organism-based; parameters: dose 10 mg/kg
In short: (§3)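 Adult male Sprague–Dawley rats (120–150 g). Left L5 and L6 spinal nerves tightly ligated with 6–0 silk under isoflurane. Tested 10–14 days after ligation. Drugs given ip. Vehicle was N-methylpyrrolidone 30%, propylene glycol 30%, ethanol 10%, Cremophor 10% and water. For […], given 15 min before the ip CB2 agonist. Von Frey up–down 50% withdrawal threshold (cutoff 15 g) and %MPE, n = 5 per group.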

Cannabinoid receptor 2 [8] = molecular target: T1, Cannabinoid receptor 2; assay: Displacement of [3H] 2-((1R,2R,5R)-5-hydroxy-2-(3-hydroxypropyl)cyclohexyl)-5-(2-methyloctan-2-yl)phenol from human CB2 receptor expressed CHO-K1 cells by liquid scintillation counting; type: cell-based; in short: as §1
Cannabinoid receptor 1 [9] = molecular target: T2, Cannabinoid receptor 1; assay: Inverse agonist activity at human recombinant CB1 receptor expressed CHO cells membrane by [35S]GTPgamma binding assay relative to 2-((1R,2R,5R)-5-hydroxy-2-(3-hydroxypropyl)cyclohexyl)-5-(2-methyloctan-2-yl)phenol; type: functional, cell membranes; in short: as §2
Cannabinoid receptor 2 [10] = molecular target: T1, Cannabinoid receptor 2; assay: Agonist activity at human CB2 receptor expressed CHO cells by [35S]GTPgamma binding assay; type: functional, cell-based
Rattus norvegicus [11] = assay: Antiallodynic activity in Sprague-Dawley rat L5/L6 spinal nerve tight ligated neuropathic pain model assessed as paw withdrawal threshold at 10 mg/kg, ip […] ipsilateral injured paw; type: functional, organism-based; parameters: dose 10 mg/kg; in short: as §3

T2 sequence (P21554 whole entry): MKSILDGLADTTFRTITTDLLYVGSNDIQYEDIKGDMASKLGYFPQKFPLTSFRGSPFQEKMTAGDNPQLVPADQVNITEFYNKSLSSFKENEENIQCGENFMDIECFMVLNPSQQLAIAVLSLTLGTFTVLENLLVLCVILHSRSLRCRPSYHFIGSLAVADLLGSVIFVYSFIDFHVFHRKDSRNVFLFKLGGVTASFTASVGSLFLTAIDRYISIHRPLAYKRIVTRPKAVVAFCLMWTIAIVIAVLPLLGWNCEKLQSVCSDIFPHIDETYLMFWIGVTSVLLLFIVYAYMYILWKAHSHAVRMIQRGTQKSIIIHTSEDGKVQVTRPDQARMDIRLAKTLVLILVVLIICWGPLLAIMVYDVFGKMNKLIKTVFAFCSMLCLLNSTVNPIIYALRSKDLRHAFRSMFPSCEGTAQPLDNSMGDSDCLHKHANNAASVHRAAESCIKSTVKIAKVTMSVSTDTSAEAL
T1 sequence (P34972 whole entry): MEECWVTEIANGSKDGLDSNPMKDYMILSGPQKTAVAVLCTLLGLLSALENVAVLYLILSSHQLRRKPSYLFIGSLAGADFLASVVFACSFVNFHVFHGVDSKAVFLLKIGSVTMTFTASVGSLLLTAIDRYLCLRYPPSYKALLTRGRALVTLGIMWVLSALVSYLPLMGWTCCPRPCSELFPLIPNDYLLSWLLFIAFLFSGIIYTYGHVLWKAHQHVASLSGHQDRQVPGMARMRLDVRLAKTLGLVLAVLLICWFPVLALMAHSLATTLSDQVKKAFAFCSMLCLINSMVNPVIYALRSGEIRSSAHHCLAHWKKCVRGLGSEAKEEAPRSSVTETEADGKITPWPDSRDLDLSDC

Row | SMILES | Emax (Cannabinoid receptor 2 [4]) [%] | pEC50 (Cannabinoid receptor 1 [5]) | pEC50 (Cannabinoid receptor 2 [6]) | also measured
1 | CN(c1ccc2c(c1)nc(Cc1ccc3c(c1)CCO3)n2CC1CCCCC1)S(=O)(=O)c1ccccc1 |  |  |  | pKi (Cannabinoid receptor 2 [1]): 8.92; Activity (Cannabinoid receptor 2 [2]): 0.7 nM; pEC50 (Cannabinoid receptor 2 [3]): 8.66
2 | CCCCCN1C(=O)/C(=N\NC(=O)C2CCCCC2)c2ccc(OC)cc21 | -105 | < 5.00 | 7.54 | 
3 | CCCCCN1C(=O)/C(=N\NC(=O)OC(C)(C)C)c2ccc(OC)cc21 | -97 | < 5.00 | 7.80 | 
4 | CCCCCN1C(=O)/C(=N\NC(=O)CN2CCOCC2)c2ccc(OC)cc21 | -80 | < 5.00 | 7.88 | 
5 | CCCCCCN1C(=O)/C(=N\NC(=O)c2ccccc2)c2ccc(OC)cc21 | -92 | < 5.00 | 7.05 | Activity (Rattus norvegicus [7]): Active; pKi (Cannabinoid receptor 2 [2]): 7.05; pKi (Cannabinoid receptor 2 [8]): 7.05
6 | COc1ccc2c(c1)N(CC1CCCCC1)C(=O)/C2=N\NC(=O)c1ccccc1 | -82 |  |  | Emax (Cannabinoid receptor 1 [9]): 40.8%
7 | CCCCCN1C(=O)/C(=N\NC(=O)C(C)(C)C)c2ccc(OC)cc21 | -78 | < 5.00 | 8.00 | 
8 | COCCN1C(=O)/C(=N\NC(=O)c2ccccc2)c2ccc(OC)cc21 | -60 | < 5.00 | 6.31 | 
9 | CCCCCN1C(=O)/C(=N\NC(=O)c2ccccc2)c2ccc(OC)cc21 | -108 | 6.58 |  | Emax (Cannabinoid receptor 1 [9]): 41%
10 | COc1ccc(C(=O)c2c(C)n(CCN3CCOCC3)c3cc(I)ccc23)cc1 |  |  |  | pEC50 (Cannabinoid receptor 2 [10]): 7.12
11 | COc1ccc2c(c1)N(CC1CCCCC1)C(=O)/C2=N\NC(=O)C1CCCCC1 | -69 | < 5.00 | 7.15 | 
12 | CC1(Cc2ccccc2)COc2cc(C(=O)N3CCCCC3)ccc21 (centres undefined) |  |  |  | Activity (Rattus norvegicus [11]): Active
13 | CCCCCN1C(=O)/C(=N\NC(=O)CC2CCCCC2)c2ccc(OC)cc21 | -88 | < 5.00 | 7.37 | 
14 | CCCCCN1C(=O)/C(=N\NC(=O)C(C)(C)O)c2ccc(OC)cc21 | -99 | < 5.00 | 7.83 | 
15 | COc1ccc2c(c1)N(Cc1ccccc1)C(=O)/C2=N\NC(=O)c1ccccc1 | -96 | < 5.00 |  | 
16 | CCCCCN1C(=O)/C(=N\NC(=O)CC(C)C)c2ccc(OC)cc21 | -78 | < 5.00 | 7.93 | 
17 | CCCCN1C(=O)/C(=N\NC(=O)c2ccccc2)c2ccc(OC)cc21 | -95 | < 5.00 |  | 
18 | COc1ccc2c(c1)N(CCC1CCCCC1)C(=O)/C2=N\NC(=O)c1ccccc1 | -104 | < 5.00 |  | 
